The results in this text go back to ChEMBL document CHEMBL1221386, “Synthesis and pharmacological evaluation of 3-aryl-3-azolylpropan-1-amines as selective triple serotonin/norepinephrine/dopamine reuptake inhibitors” (Bioorg Med Chem Lett, 2010).

Series [1] addresses Sodium-dependent serotonin transporter (Rattus norvegicus) (UniProt P31652). Nature of the series: Displacement of [3H]paroxetine from SERT in rat cerebral cortex at 1 uM. The series is classed as tissue-based. The method in brief: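 Competition binding against 2 nM [3H]paroxetine on freshly prepared rat frontal cortex membranes, homogenized and centrifuged twice at 20,000g, then resuspended in incubation buffer. Tris–HCl pH 7.4 buffer with NaCl and 5 mM KCl. Incubation 2 h at 25 °C, run in triplicate. Nonspecific binding defined with citalopram. Read-out is percent inhibition at 1 µM.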

Series [2] is described as follows: Half life in rat liver microsomes. The series is classed as ADME, Microsome. The method in brief:
(§1)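 Metabolic stability in human or rat liver microsomes. Half-lives measurable up to 60 min.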

Series [3] addresses T1, Sodium-dependent noradrenaline transporter (Homo sapiens, UniProt P23975). Nature of the series: Inhibition of norepinephrine reuptake at human NET expressed in MDCK cells at 100 nM.
Series [4] concerns the target T2, Sodium-dependent dopamine transporter (Homo sapiens, UniProt Q01959). Nature of the series: Inhibition of dopamine reuptake at human dopamine transporter expressed in CHO cells at 100 nM.
Series [5] concerns the target T3, Sodium-dependent serotonin transporter (Homo sapiens, UniProt P31645). Nature of the series: Inhibition of serotonin reuptake at human SERT expressed in HEK293 cells at 100 nM.
Target sequence in this assay (P31645 whole entry, looked up): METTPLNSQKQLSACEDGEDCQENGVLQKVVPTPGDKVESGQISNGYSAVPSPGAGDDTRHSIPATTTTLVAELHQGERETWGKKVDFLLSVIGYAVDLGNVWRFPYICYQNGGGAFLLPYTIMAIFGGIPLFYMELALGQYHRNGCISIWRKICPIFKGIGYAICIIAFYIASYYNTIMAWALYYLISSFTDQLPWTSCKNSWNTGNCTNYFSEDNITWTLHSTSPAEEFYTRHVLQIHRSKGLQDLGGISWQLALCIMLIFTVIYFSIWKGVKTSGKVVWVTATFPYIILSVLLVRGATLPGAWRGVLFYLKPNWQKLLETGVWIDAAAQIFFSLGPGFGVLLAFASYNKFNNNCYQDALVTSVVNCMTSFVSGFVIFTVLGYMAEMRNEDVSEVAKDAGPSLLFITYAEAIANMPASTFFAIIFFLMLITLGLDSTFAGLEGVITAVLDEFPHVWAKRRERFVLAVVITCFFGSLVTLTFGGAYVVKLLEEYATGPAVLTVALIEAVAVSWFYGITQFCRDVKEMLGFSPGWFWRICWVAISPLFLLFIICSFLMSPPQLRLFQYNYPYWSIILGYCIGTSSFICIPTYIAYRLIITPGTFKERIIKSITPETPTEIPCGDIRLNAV
Series [6] concerns the target Sodium-dependent serotonin transporter (Rattus norvegicus) (UniProt P31652). Nature of the series: Displacement of [3H]paroxetine from SERT in rat cerebral cortex at 100 nM. (Displacement assays read how much labelled ligand stays bound in the presence of the test substance.)
Series [7] can be described thus: Half life in human liver microsomes. The series is classed as ADME, Microsome. A digest of the protocol:
as §1
On the technique in general: Liver microsomes are a subcellular fraction often used to study metabolism.

In series [8] the target is T3, Sodium-dependent serotonin transporter. Nature of the series: Inhibition of serotonin reuptake at human SERT expressed in HEK293 cells. The class given is cell-based.
Target sequence in this assay (P31645 whole entry): as the sequence (P31645 whole entry, looked up) above
The target in series [9] is T1, Sodium-dependent noradrenaline transporter. Nature of the series: Inhibition of norepinephrine reuptake at human NET expressed in MDCK cells. The class given is cell-based.
The target in series [10] is T2, Sodium-dependent dopamine transporter. In words: Inhibition of dopamine reuptake at human dopamine transporter expressed in CHO cells. The class given is cell-based. The method in brief:
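CHO-K1 cells stably expressing human DAT, assayed for [3H]DA uptake in duplicate. Nomifensine served as standard. IC50 determined.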

Series [11] relates to Mus musculus. Nature of the series: Antidepressant activity in mouse assessed as reduction of mobility time by forced swimming test at 30 mg/kg, ip. Further details: scale not given: the % may be the effect or the level left. The conditions noted are these: route intraperitoneal.

For orientation: inhibition means the relative decrease from the control value, in per cent. Broadly, the half-life is the time in which the quantity being followed falls by half. A word on the IC50: it is the concentration at which inhibition is half-maximal.

T1 sequence (P23975 whole entry): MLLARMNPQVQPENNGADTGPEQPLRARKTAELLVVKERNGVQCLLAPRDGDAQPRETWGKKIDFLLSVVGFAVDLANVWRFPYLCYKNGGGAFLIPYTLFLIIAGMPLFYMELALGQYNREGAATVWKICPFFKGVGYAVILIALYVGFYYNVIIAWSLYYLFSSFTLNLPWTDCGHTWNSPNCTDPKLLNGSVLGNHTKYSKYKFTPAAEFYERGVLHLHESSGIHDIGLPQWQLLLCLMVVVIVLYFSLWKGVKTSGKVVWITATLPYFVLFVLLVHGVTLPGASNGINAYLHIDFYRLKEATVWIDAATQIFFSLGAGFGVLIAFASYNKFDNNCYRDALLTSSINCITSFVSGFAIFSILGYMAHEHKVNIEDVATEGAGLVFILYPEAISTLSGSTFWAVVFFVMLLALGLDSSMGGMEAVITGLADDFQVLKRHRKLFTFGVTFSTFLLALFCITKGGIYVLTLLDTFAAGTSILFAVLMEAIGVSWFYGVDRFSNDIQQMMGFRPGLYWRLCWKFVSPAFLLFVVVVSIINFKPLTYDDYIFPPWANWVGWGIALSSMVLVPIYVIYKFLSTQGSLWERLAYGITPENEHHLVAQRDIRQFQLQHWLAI
T2 sequence (Q01959 whole entry): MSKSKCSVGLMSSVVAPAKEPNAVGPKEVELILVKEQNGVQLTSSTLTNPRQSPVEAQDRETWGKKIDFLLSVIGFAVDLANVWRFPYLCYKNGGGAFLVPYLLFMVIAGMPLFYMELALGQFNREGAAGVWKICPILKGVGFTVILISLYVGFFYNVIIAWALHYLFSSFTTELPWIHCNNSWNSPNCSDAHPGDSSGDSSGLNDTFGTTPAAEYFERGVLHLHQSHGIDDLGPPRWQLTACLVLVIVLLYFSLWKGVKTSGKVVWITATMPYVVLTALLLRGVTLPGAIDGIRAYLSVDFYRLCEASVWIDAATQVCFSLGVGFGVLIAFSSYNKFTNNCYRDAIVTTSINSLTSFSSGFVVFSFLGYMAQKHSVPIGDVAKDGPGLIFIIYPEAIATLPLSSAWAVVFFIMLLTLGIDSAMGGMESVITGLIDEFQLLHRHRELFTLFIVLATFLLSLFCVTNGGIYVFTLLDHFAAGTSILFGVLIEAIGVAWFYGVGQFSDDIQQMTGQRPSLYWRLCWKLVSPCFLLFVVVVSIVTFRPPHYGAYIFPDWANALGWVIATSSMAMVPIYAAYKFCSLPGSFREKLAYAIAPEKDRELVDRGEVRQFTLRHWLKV
Chain of Sodium-dependent serotonin transporter (Rattus norvegicus) (P31652 whole entry): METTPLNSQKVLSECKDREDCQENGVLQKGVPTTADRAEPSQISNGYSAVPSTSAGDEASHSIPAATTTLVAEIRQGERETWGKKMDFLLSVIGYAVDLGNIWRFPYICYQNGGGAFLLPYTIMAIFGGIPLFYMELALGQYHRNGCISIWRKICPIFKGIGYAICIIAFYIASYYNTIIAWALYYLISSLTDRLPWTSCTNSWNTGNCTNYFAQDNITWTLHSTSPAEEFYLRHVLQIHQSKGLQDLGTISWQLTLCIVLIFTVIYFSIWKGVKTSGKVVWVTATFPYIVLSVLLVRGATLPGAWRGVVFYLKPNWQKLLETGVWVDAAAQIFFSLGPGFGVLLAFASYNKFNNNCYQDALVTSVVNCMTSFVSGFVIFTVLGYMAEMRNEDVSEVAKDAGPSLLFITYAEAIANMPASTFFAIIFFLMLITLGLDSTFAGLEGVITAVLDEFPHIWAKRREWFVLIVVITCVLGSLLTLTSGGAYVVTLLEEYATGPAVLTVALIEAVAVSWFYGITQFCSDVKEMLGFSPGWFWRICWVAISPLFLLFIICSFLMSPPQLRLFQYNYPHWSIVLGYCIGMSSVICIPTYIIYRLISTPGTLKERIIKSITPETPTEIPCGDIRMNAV

Turning to `CNCCC(c1cccc2ccccc12)n1ncnn1` (racemic), the inhibition in series [1] was 51.6%.
In the case of `CNCCC(c1ccc2cc(F)ccc2c1)n1ncnn1` (racemic), the half-life in [2] was 29 min; in [7], above 60 min. Besides, the inhibition stood at 25% in series [3], 6% in [4], 59% in series [5] and 80.1% in series [6].
With `COc1ccc2cc(C(CCN(C)C)n3ncnn3)ccc2c1` (racemic), the inhibition in [3] amounted to 39%; in series [4], 36%; in series [5], 44%; in series [6], 33.6%.
Regarding `CN(C)CCC(c1ccc(OCc2ccccc2)cc1)n1ncnn1` (racemic), the inhibition in [6] came out at 9.5%.
Consider `CNCCC(c1ccc2cc(C)ccc2c1)n1ncnn1` (racemic), for which the inhibition came out at 55% in series [3], 3% in [4], 93% in series [5] and 93.3% in series [1].
Consider `CN(C)CCC(c1ccc2ccccc2c1)n1ncnn1` (racemic), for which the figures for the 50% inhibitory concentration (IC50) in series [8], in series [9] and in series [10] were 138 nM, 264 nM and 616 nM, respectively. In addition, the half-life in series [2] turned out to be 3 min; in series [7], 50 min. The inhibition in series [3] came out at 30%; in [4], 20%; in [5] it was 41%; in series [1], 85.1%. In addition, in series [11], the Activity is on record as 43.2%.
Take `Cc1ccc(C(CCN(C)C)n2ncnn2)cc1C` (racemic): the inhibition in series [1] stood at 49.2%.
In the case of `CN(C)CCC(c1ccc2cc(Cl)ccc2c1)n1ncnn1` (racemic), the inhibition stood at 32% in series [3], 18% in series [4], 46% in series [5] and 54.3% in [1].
Turning to `CNCCC(c1ccc2cc(OC)ccc2c1)n1ncnn1` (racemic), the inhibition in series [3] was 70%; in series [4] it was 4%; in series [5], 88%; in [6], 81.2%.
On to `Cc1nnn(C(CCN(C)C)c2ccc(C(C)(C)C)cc2)n1` (racemic), for which the inhibition in series [6] was -3%.
Consider `CNCCC(c1ccc(Cl)cc1)n1ncnn1` (racemic), for which, in series [1], the inhibition was 41.1%.
On to `CNCCC(c1ccc(C(F)(F)F)cc1)n1ncnn1` (racemic), for which the inhibition in series [6] stood at 15.3%.
Take `CN(C)CCC(c1ccc(Cl)c(Cl)c1)n1nccn1` (racemic): the inhibition in [1] was determined as 69.9%.
With `CN(C)CCC(c1ccc(Cl)cc1Cl)n1ncnn1` (racemic), the inhibition in [6] was -0.2%.
Regarding `Cc1nnn(C(CCN(C)C)c2ccc(Cl)c(Cl)c2)n1` (racemic), the inhibition in [1] worked out at 69.4%.
In the case of `CNCCC(c1ccc2cc(OC)ccc2c1)n1nnc(C)n1` (racemic), the inhibition in series [3] stood at 84%; in series [4] it was 3%; in series [5], 82%; in series [6], 80.2%.
Consider `CN(C)CCC(c1ccc2ccccc2c1)n1nnc(-c2ccccc2)n1` (racemic), for which, in [1], the inhibition was 92.6%.
Turning to `CNCCC(c1ccc(Br)cc1)n1ncnn1` (racemic), in [6], the inhibition turned out to be 10.7%.
In the case of `CNCC[C@@H](c1ccc2ccccc2c1)n1nnc(C)n1`, the inhibition came to 79% in series [3], 7% in series [4], 82% in series [5] and 60.2% in series [6].
Turning to `CNCCC(c1ccc(Cl)c(Cl)c1)n1ncnn1` (racemic), the concentration for half-maximal inhibition (IC50) in series [8] came out at 181 nM; in [9], 69 nM; in [10], 116 nM. Moreover, the half-life in series [2] and in series [7] was above 60 min in each case. Also, the inhibition in series [3] turned out to be 56%; in series [4], 48%; in series [5], 35%; in series [1] it was 86%.
For the compound `CN(C)CCC(c1ccc(Cl)cc1)n1ncnn1` (racemic), the inhibition in series [1] was found to be 32.4%.
Regarding `CNCCC(c1ccc2ccccc2c1)n1nnc(-c2ccccc2)n1` (racemic), the Activity in series [11] was 5.5%. Besides, the inhibition in series [1] was determined as 98.4%.
Regarding `CNCC[C@H](c1ccc(Cl)c(Cl)c1)n1nnc(C)n1`, the inhibition in [6] came out at 20%.
Regarding `Cc1nnn(C(CCN(C)C)c2ccc3ccccc3c2)n1` (racemic), the inhibition in series [1] is 85%.
Regarding `CNCC[C@H](c1ccc2ccccc2c1)n1nnc(C)n1`, the inhibition in series [3] worked out at 37%; in series [4], 3%; in series [5] it was 23%; in series [6], 34.5%.
As to `COc1ccc(C(CCN(C)C)n2ncnn2)cc1OC` (racemic), the inhibition in series [6] came to 12.9%.
For `CNCCC(c1ccc(Oc2ccccc2)cc1)n1ncnn1` (racemic), the inhibition in series [6] is -1.7%.
Regarding `CNCCC(c1ccc2ccccc2c1)n1nnc(C)n1` (racemic), the inhibition in [1] turned out to be 93.6%.
Turning to `CNCCC(c1ccc2ccccc2c1)n1ncnn1` (racemic), the values for the half-maximal inhibitory concentration (IC50) in [8], in series [9] and in series [10] were 32 nM, 13.3 nM and 1240 nM, respectively. Moreover, the half-life amounted to 12 min in [2] and 49 min in [7]. The inhibition in [3] was determined as 84%; in series [4] it was 10%; in [5], 78%; in series [1], 90.4%.
As to `CNCCC(c1ccc2cc(Cl)ccc2c1)n1ncnn1` (racemic), the values for the inhibition in series [3], in series [5] and in series [1] were 20%, -4% and 52.1%, respectively.
In the case of `COc1ccc(C(CCN(C)C)n2ncnn2)cc1Cl` (racemic), the inhibition in series [1] was 39.9%.
Regarding `Cc1nnn(C(CCN(C)C)c2ccc3cc(F)ccc3c2)n1` (racemic), the inhibition in series [3] came out at 10%; in series [4], 6%; in series [5] it was 61%; in series [6], 67.5%.
Turning to `CN(C)CCC(c1ccc(Cl)c(Cl)c1)n1ncnn1` (racemic), the figures for the half-inhibitory concentration (IC50) in series [8], in [9] and in [10] were 279 nM, 234 nM and 78 nM, respectively. Also, the half-life in series [2] came to 3 min; in [7] it was 55 min. Also, the inhibition was determined as 37% in series [3], 58% in series [4], 27% in series [5] and 72% in series [1].
Regarding `CN(C)CCC(c1ccc(F)c(F)c1)n1ncnn1` (racemic), the inhibition in series [1] came out at 25.3%.
Take `CNCCC(c1ccc(OC(F)(F)F)cc1)n1ncnn1` (racemic): the inhibition in series [6] stood at 3.1%.
Take `CNCCC(c1ccc2cc(F)ccc2c1)n1nnc(C)n1` (racemic): the half-life in series [2] was 27 min; in series [7], above 60 min. In addition, the inhibition amounted to 39% in series [3], 10% in series [4], 58% in series [5] and 81.3% in [6].
Take `CNCCC(c1ccc(Cl)c(Cl)c1Cl)n1ncnn1` (racemic): the inhibition in [6] came to 39.1%.
Same read-out and setting: the value for `CN(C)CCC(c1cccc(Cl)c1)n1ncnn1` (racemic) was -5.6%.
Take `Cc1ccc2cc(C(CCN(C)C)n3ncnn3)ccc2c1` (racemic): in series [1], the inhibition was 87.7%.
Take `CN(C)CCC(c1ccc2cc(F)ccc2c1)n1ncnn1` (racemic): the half-life in series [2] is 3 min; in [7], above 60 min. Also, the inhibition in series [3] is 12%; in series [4], 7%; in [5], 61%; in series [6] it was 74.1%.
For `CNCCC(c1ccccc1Cl)n1nnc(C)n1` (racemic), the inhibition in series [6] stood at 5.9%.
For `CNCCC(c1ccc(Cl)c(Cl)c1)n1nnc(C)n1` (racemic), the inhibition in series [1] was found to be 86%.
